Results: article PMC9624299 (ACS chemical biology, 2022)

What was measured:
U87 cells = assay: Cell viability assay; assay type: cell-based, human; conditions: 7 days; for cytotoxicity (in words): U87; for IC50: U87, no MGMT expression, MGMT(−)/MMR(+), Alamar Blue
In short: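 Cells were cultured in EMEM with 10% FBS and 1% pen-strep (37 °C, 5% CO2), seeded and allowed to adhere 3 h. Test compound was added in DMSO (1% final). After 7 days of incubation, viability was read by Alamar Blue, with raptinal 20 μM as dead control. IC50 taken from dose–response curves; n ≥ 3, SEM.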

T98G cells = assay: Cell viability assay; assay type: cell-based, human; conditions: for cytotoxicity (in words) / IC50: T98G
In short: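 T98G cells were cultured in EMEM/10% FBS/1% pen-strep at 37 °C, 5% CO2, seeded and allowed to adhere. Where indicated, cells were pretreated 3 h with the MGMT inhibitor O6BG. Test compound was then added in DMSO (1% final). After 7 days, viability was read by Alamar Blue, with raptinal 20 μM as dead control; n ≥ 3, SEM.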

GBM cell lines = assay: Cell viability assay; assay type: cell-based; conditions: 7 days
In short: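 Panel lines were seeded and allowed to adhere 3 h, then dosed with test compound in DMSO (1% final) and incubated at 37 °C, 5% CO2 for 7 days. Viability was read by Alamar Blue, with raptinal 20 μM as dead control. IC50 values are from n ≥ 3, SEM.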

[1] = Hydrolytic stability studies; assay type: physicochemical; conditions: for hydrolytic stability, percentage of prodrug remaining after 2 h: HPLC
In short: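 Compound (100 μM) was incubated in PBS at 37 °C, pH 7.4 (also pH 7 and 8). Aliquots taken at set time points were analysed by HPLC. Peak areas were compared with t0 to give percent prodrug remaining, including at 2 h.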

BBB permeability = assay type: in vivo, CD-1 IGS mice; conditions: mice, 25 mg/kg IV, 15 min
In short: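 CD-1 IGS mice received 25 mg/kg by lateral tail vein in 5% DMSO, 10% Tween-20 and 85% SBE-βCD (30% w/v in water), and were killed at 15 min. Blood was taken, then mice were saline-perfused. Serum was acidified with 8.5% H3PO4. Brains were acidified (0.3% H3PO4), frozen, homogenised and centrifuged. Levels were measured by LC–MS/MS and used for brain:serum ratio; ≥3 mice/cohort.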

GBM = conditions: intracranial murine model of GBM; cited from earlier work
linearized pBR322 DNA = assay: DNA cross-linking/alkylation assay; assay type: biochemical; conditions: linearized pBR322 DNA 150 ng, 37 °C, Tris pH 8.5, 15 h, agarose gel
In short: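 pBR322 was linearised with EcoRI, purified and taken up in 10 mM Tris-Cl pH 8.5. DNA (150 ng) was incubated with test compound (DMSO, 5% v/v) at 37 °C for 15 h. Cisplatin and MMS served as positive controls. Samples were denatured 15 min at 4 °C in NaOH-containing sucrose/bromophenol blue buffer (no NaOH for non-denatured controls). Gels were run on 1% neutral agarose with ethidium bromide in TBE, 124 V, 1 h.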

HCT116 cells = assay: Cell viability assay, HCT116; assay type: cell-based
In short: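 HCT116 cells were grown in RPMI with 10% FBS and 1% pen-strep (37 °C, 5% CO2), seeded and allowed to adhere. Cells were tested with or without O6BG pretreatment. Test compound was added in DMSO (1% final) after 3 h. After 7 days, viability was read by Alamar Blue, with raptinal 20 μM as dead control.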

D341 Med cells = assay: Cell viability assay, D341 Med medulloblastoma; assay type: cell-based; conditions: Homo sapiens, 168 h
In short: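 D341 Med medulloblastoma cells were grown in EMEM with 20% FBS and 1% pen-strep (37 °C, 5% CO2). Cells were seeded and compound was added in DMSO (1% final) after 3 h. Incubation lasted 7 days, and viability was read by Alamar Blue, with raptinal 20 μM as dead control.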

RKO cells = assay: Cell viability assay, RKO colon cancer; assay type: cell-based
GL261 cells [2] = assay: Cell viability assay, GL261; assay type: cell-based; conditions: Mus musculus, GL261, 168 h
In short: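 Cells were grown in DMEM with 10% FBS and 1% pen-strep at 37 °C, 5% CO2, seeded and allowed to adhere. After 3 h, test compound was added in DMSO (1% final). Cells were incubated 7 days, and viability was assessed by Alamar Blue, with raptinal 20 μM as dead control.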

GL261 MGMT+ cells = assay: Cell viability assay, GL261 MGMT+; assay type: cell-based, mouse
U118MG cells = assay: Cell viability assay, U118MG; assay type: cell-based; conditions: MGMT-expressing
GL261 cells [3] = assay: Quantitation of O6-guanine DNA adducts in cells; assay type: cell-based, mouse; conditions: 100, 300 or 500 μM, 8 h, LC–MS/MS
In short: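 GL261 cells were plated at 1 × 10^6 per well and exposed to test compound at 100, 300 or 500 μM (1% DMSO) for 8 h. Genomic DNA was extracted, then precipitated with sodium acetate and ethanol. DNA (10 μg) was hydrolysed to deoxynucleosides (37 °C, 6 h). O6-alkyl-dG was quantified by LC–MS/MS against a synthetic standard; n ≥ 3.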

A172 cells = assay: Quantitation of O6-guanine DNA adducts in cells; assay type: cell-based; conditions: A172, MGMT-negative; LC–MS/MS
D54 cells = assay: Quantitation of O6-guanine DNA adducts in cells; assay type: cell-based; conditions: D54, MGMT-negative; LC–MS/MS
[4] = system: Salmonella typhimurium TA100 strain; assay: Ames test, TA100; assay type: cell-based; conditions: 30 μM, 5 days, no S9 activation, wells per 96
In short: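 TA100 S. typhimurium was grown overnight, then dispensed into 96-well plates (microplate Ames format) with test compound, growth medium and colorimetric indicator, without S9 activation. Plates were incubated 5 days, and the number of wells per plate showing revertant growth was scored by colour change.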

[5] = system: Escherichia coli WP2 uvrA pKM101 strain; assay: Ames test, WP2 uvrA pKM101; assay type: cell-based; conditions: 30 μM
In short: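 E. coli WP2 uvrA pKM101 tester strain was run in the 96-well microplate version of the Ames test following the kit maker's instructions. Test compound was added at the indicated concentrations.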

[6] = Assessment of hematological toxicity; assay type: in vivo, CD-1 IGS mice; conditions: mice, single 125 mg/kg IV dose, 7 days
[7] = aqueous solution, PBS, pH 7.4, 37 °C; cited from earlier work
[8] = cited from earlier work
glioblastoma = conditions: GBM patients, TMZ added to RT; cited from earlier work
[9] = same schedule (once-per-day over five days); cited from earlier work
[10] = high MGMT expression, MGMT(+)/MMR(+), 7 days, Alamar Blue

NC(=O)c1ncn2c(=O)[nH]nnc12 [Compound 1]
cytotoxicity (in words) (U87 cells): unable to induce cell death
cytotoxicity (in words) (T98G cells; 7 days): unable to induce cell death

CCn1nnc2c(C(N)=O)ncn2c1=O [Compound 2]
IC50 (U87 cells): 470 µM
cytotoxicity (in words) (U87 cells): much less active than TMZ
cytotoxicity (in words) (T98G cells; 7 days): much less active than TMZ

CC(C)n1nnc2c(C(N)=O)ncn2c1=O [Compound 4]
cytotoxicity (in words) (U87 cells): inactive
cytotoxicity (in words) (T98G cells; 7 days): inactive

CC(C)(C)n1nnc2c(C(N)=O)ncn2c1=O [Compound 5]
cytotoxicity (in words) (U87 cells): inactive
cytotoxicity (in words) (T98G cells; 7 days): inactive

CC(C)(C)Cn1nnc2c(C(N)=O)ncn2c1=O [Compound 6]
cytotoxicity (in words) (U87 cells): inactive
cytotoxicity (in words) (T98G cells; 7 days): inactive

C#CCn1nnc2c(C(N)=O)ncn2c1=O [Compound 10]
IC50 (U87 cells): 29 µM
IC50 (T98G cells; [10]): 77 µM
IC50 (GBM cell lines; all cell lines of the expanded GBM panel): < 100 µM
half-life ([1]; PBS pH 7.4, 37 °C): ~ 30 min
hydrolytic stability, percentage of prodrug remaining after 2 h ([1]; PBS pH 7.4, 37 °C): 8%
brain:serum ratio (BBB permeability): 0.06 ± 0.01 ng/g:ng/mL
efficacy in an intracranial efficacy model (in words) (GBM): limited efficacy

CC#CCn1nnc2c(C(N)=O)ncn2c1=O [Compound 19]
IC50 (U87 cells): 37 µM
IC50 (T98G cells; [10]): 110 µM
DNA alkylation (in words) (linearized pBR322 DNA): Trace DNA alkylation
DNA interstrand cross-linking (in words) (linearized pBR322 DNA): definitively absent

COS(C)(=O)=O [MMS, methylmethanesulfonate]
DNA alkylation (in words) (linearized pBR322 DNA): cause DNA streaking

NC(=O)c1ncn2c(=O)n(CCCl)nnc12 [MTZ, mitozolomide]
cytotoxicity (in words) (U87 cells): robust cytotoxicity
cytotoxicity (in words) (T98G cells; 7 days): robust cytotoxicity

Cn1nnc2c(C(N)=O)ncn2c1=O [TMZ, temozolomide]
IC50 (T98G cells; Homo sapiens, 168 h): > 550 µM
loss of activity in T98G relative to U87 (T98G cells; IC50 T98G vs U87): > 10 fold
effect of MGMT inhibitor pretreatment on cell death (T98G cells; T98G pretreated (3 h) with O6BG vs non-pretreated): dramatic potentiation of cell death
difference in IC50 values between MGMT-negative and positive cell lines (GBM cell lines; expanded GBM panel): > 6 fold
effect of MGMT inhibitor pretreatment on cytotoxicity (HCT116 cells; HCT116 pretreated with O6BG): negligible potentiation
IC50 (HCT116 cells; Homo sapiens, HCT-116, 168 h): > 800 µM
IC50 (D341 Med cells): 460 µM
IC50 (RKO cells; Homo sapiens): > 1000 µM
effect of MGMT inhibitor pretreatment on cell death (RKO cells; MGMT-expressing, MGMT inhibitor): cell death potentiation
IC50 (GL261 cells [2]): 120 µM
effect of MGMT inhibitor pretreatment on cell death (GL261 MGMT+ cells; GL261 MGMT+ pre-treated with lomeguatrib): potentiation of cell death
IC50 (GL261 MGMT+ cells; Mus musculus, GL261, 168 h): > 1000 µM
effect of MGMT inhibitor pretreatment on cell death (U118MG cells): cell death potentiation
hydrolytic stability, percentage of prodrug remaining after 2 h ([1]; PBS pH 7.4, 37 °C): 40%
half-life at 100 μM ([1]; PBS, pH 7.4): ~1.5 h
O6-alkyl-2′-deoxyguanosine adducts (O6-Me-dG for TMZ, O6-Prop-dG for CPZ) (GL261 cells [3]): dose-dependent increase
O6-dG alkylation adducts (A172 cells): dose-dependent increase in methyl adducts
O6-dG alkylation adducts (D54 cells): dose-dependent increase in methyl adducts
revertant (mutated) colonies [4]: 35/96
mutagenicity (in words) [5]: highly mutagenic
revertant colonies ([5]; wells per 96): 95/96
DNA alkylation (in words) (linearized pBR322 DNA): cause DNA streaking
white blood cell, lymphocyte and neutrophil counts (in words) [6]: depletions in white blood cells, lymphocytes, and neutrophils
half-life in vitro [7]: 1.5 to 2 h
half-life in vivo (t1/2) ([8]; human patients, human pharmacokinetics): 1.5 to 2 h
cerebral spinal fluid concentration as percentage of plasma concentration ([8]; humans, average): about 20%
overall patient survival (glioblastoma): 15 months
survival benefit vs RT alone (glioblastoma): ≤ 8 month
reported MTD [9]: ~ 66 mg/kg

C=CC=O [acrolein]
DNA alkylation (in words) (linearized pBR322 DNA): no evidence of alkylation
DNA interstrand cross-linking (in words) (linearized pBR322 DNA): interstrand cross-linking

N.N.[Cl][Pt][Cl] [cisplatin]
DNA interstrand cross-linking (in words) (linearized pBR322 DNA): prevent the full denaturation of double-stranded DNA
